The source made the active and inactive calls. The calls are words filed in the database; no cut-off is given here.
Assays:
RAW264.7 [1] = assay: Antiinflammatory activity in mouse RAW264.7 cells assessed as inhibition of LPS-stimulated nitric oxide production at 10 uM preincubated for 2 hrs followed by LPS stimulation for 24 hrs by Griess reagent based assay relative to control; assay type: functional; details: time 26 hrs
Method in brief: (§1)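 RAW264.7 cells pretreated 2 h with compound, then LPS (500 ng/mL) 24 h. Nitrite in culture supernatant measured with Griess reagent (1% sulfanilamide in 5% H3PO4, 0.1% N-(1-naphthyl)ethylenediamine dihydrochloride). Inhibition % as mean ± SEM of triplicates; negative values denote enhancement of NO.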

RAW264.7 [2] = assay: Antiinflammatory activity in mouse RAW264.7 cells assessed as inhibition of LPS-stimulated nitric oxide production at 20 uM preincubated for 2 hrs followed by LPS stimulation for 24 hrs by Griess reagent based assay relative to control; assay type: functional; details: time 26 hrs; method in brief: as §1
HEK-293T [3] = assay: Cytotoxicity against HEK293T cells at 3 to 30 uM by MTS assay; assay type: toxicity, cell-based; details: human, dose 3-30 µM
Method in brief: (§2)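 MTS viability assay in RAW264.7 and 293T cells at 3, 10 and 30 μM.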

RAW264.7 [4] = assay: Antiinflammatory activity in mouse RAW264.7 cells assessed as inhibition of LPS-stimulated nitric oxide production preincubated for 2 hrs followed by LPS stimulation for 24 hrs by Griess reagent based assay; assay type: functional, cell-based; details: for inhibition: time 26.0 hrs; method in brief: as §1
RAW264.7 [5] = assay: Cytotoxicity against mouse RAW264.7 cells at 3 to 30 uM by MTS assay; assay type: toxicity, cell-based; details: raw264.7, 30 µM, dose 3-30 µM; method in brief: as §2
RAW264.7 [6] = assay: Antiinflammatory activity in mouse RAW264.7 cells assessed as inhibition of nitric oxide production incubated for 2 hrs by Griess reagent based assay; assay type: functional, cell-based; method in brief: as §1
RAW264.7 [7] = assay: Antiinflammatory activity in LPS-stimulated mouse RAW264.7 cells assessed as inhibition in IL-1beta level at 3 to 30 uM preincubated for 2 hrs followed by LPS stimulation for 24 hrs by ELISA; assay type: functional, cell-based; details: dose 3-30 µM, time 26.0 hrs
Method in brief: (§3)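 RAW264.7 macrophages pretreated 2 h with compound, or Bay11-7082 as positive control, then LPS (500 ng/mL) for 24 h. IL-6, IL-1β and TNF-α in supernatants quantified by ELISA. Mean ± SEM.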

Mus musculus [8] = species: Mus musculus; assay: Antiinflammatory activity in DNCB-stimulated atopic dermatitis BALB/c mouse model assessed as reduction in epidermal thickness of ear at 0.5 % pretreated for 30 mins followed by DNCB re-treatment measured after 3 hrs by H and E staining based microscopic analysis; assay type: functional, organism-based; details: time 3.5 hrs
Method in brief: (§4)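 DNCB-induced atopic dermatitis model in mouse ears, lesions peaking day 7 after sensitization; test agent applied at 0.5%. Ear thickness measured daily with a digimatic micrometer; ear lesions photographed. Ear specimens H&E-stained and examined microscopically for epidermal and dermal thickness and inflammatory cell infiltration. Mean ± SEM.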

RAW264.7 [9] = assay: Antiinflammatory activity in LPS-stimulated mouse RAW264.7 cells assessed as inhibition in TNF-alpha level at 3 to 30 uM preincubated for 2 hrs followed by LPS stimulation for 24 hrs by ELISA; assay type: functional, cell-based; details: dose 3-30 µM, time 26.0 hrs; method in brief: as §3
HEK-293T [10] = assay: Antiinflammatory activity in HEK293T cells transfected with NF-kappaB (unknown origin) assessed as inhibition in NF-kB transcription at 3 to 30 uM preincubated for 2 hrs followed by PMA stimulation for 24 hrs by SEAP reporter gene based Quanti-blue assay; assay type: functional, cell-based; details: Homo sapiens, dose 3-30 µM, time 26.0 hrs
Method in brief: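 293T cells on poly-D-lysine-coated wells transfected overnight with pNF-κB-SEAP. Treated with compound for 2 h, then PMA (50 ng/mL) for 24 h. Bay 11-7082 (20 μM) served as NF-κB inhibitor control. SEAP activity read with QUANTI-Blue. Mean ± SEM.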

RAW264.7 [11] = assay: Antiinflammatory activity in mouse RAW264.7 cells assessed as inhibition of NF-kappaB translocation from cytosol to nucleus at 30 uM preincubated for 2 hrs followed by LPS stimulation for 2 hrs by immunofluorescence staining analysis; assay type: functional, cell-based; details: time 4.0 hrs
Method in brief: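 RAW264.7 cells in glass chamber wells overnight, treated 2 h with compound (30 μM) or Bay (20 μM), then LPS for 2 h. Immunostained for NF-κB p65 with Alexa Fluor 488 secondary; nuclei counterstained with DAPI in antifade medium; fluorescence imaging.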

Mus musculus [12] = species: Mus musculus; assay: Antiinflammatory activity in DNCB-stimulated atopic dermatitis BALB/c mouse model assessed as reduction in infiltration of inflammatory cells of ear at 0.5 % pretreated for 30 mins followed by DNCB re-treatment measured after 3 hrs by H and E staining based microscopic analysis; assay type: functional, organism-based; details: time 3.5 hrs; method in brief: as §4
[13] = target: TLR4-MyD88 (Mus musculus) (UniProt Q9QUK6+P22366); assay: Inhibition of TLR4-MyD88 interaction in mouse RAW264.7 cells at 30 uM preincubated for 2 hrs followed by LPS stimulation for 24 hrs by co-immunoprecipitation analysis; assay type: cell-based; details: time 26.0 hrs
Method in brief: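 RAW264.7 cells treated with compound at 30 μM for 2 h, then LPS (500 ng/mL) for 24 h. Lysates immunoprecipitated with MyD88- or TLR4-specific antibodies on protein A/G agarose beads; immunocomplexes probed by Western blot for TLR4 or MyD88.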

Mus musculus [14] = species: Mus musculus; assay: Antiinflammatory activity in DNCB-stimulated atopic dermatitis BALB/c mouse model assessed as reduction in dermal thickness of ear at 0.5 % pretreated for 30 mins followed by DNCB re-treatment measured after 3 hrs by H and E staining based microscopic analysis; assay type: functional, organism-based; details: time 3.5 hrs; method in brief: as §4
Mus musculus [15] = species: Mus musculus; assay: Antiinflammatory activity in DNCB-stimulated atopic dermatitis BALB/c mouse model assessed as reduction in skin lesion at 0.5 % pretreated for 30 mins followed by DNCB re-treatment measured after 3 hrs; assay type: functional, organism-based; details: time 3.5 hrs; method in brief: as §4
Mus musculus [16] = species: Mus musculus; assay: Antiinflammatory activity in DNCB-stimulated atopic dermatitis BALB/c mouse model assessed as reduction in ear swelling at 0.5 % pretreated for 30 mins followed by DNCB re-treatment measured after 3 hrs; assay type: functional, organism-based; details: time 3.5 hrs; method in brief: as §4
RAW264.7 [17] = assay: Antiinflammatory activity in LPS-stimulated mouse RAW264.7 cells assessed as reduction in COX-2 level at 10 to 30 uM preincubated for 2 hrs followed by LPS stimulation for 20 hrs by Western blot analysis; assay type: functional, cell-based; details: dose 10-30 µM, time 22.0 hrs
Method in brief: (§5)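 RAW264.7 cells pretreated 2 h with compound, then LPS (200 ng/mL) for 20 h. iNOS and COX-2 protein assessed by Western blot.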

RAW264.7 [18] = assay: Antiinflammatory activity in LPS-stimulated mouse RAW264.7 cells assessed as reduction in iNOS level at 10 to 30 uM preincubated for 2 hrs followed by LPS stimulation for 20 hrs by Western blot analysis; assay type: functional, cell-based; details: dose 10-30 µM, time 22.0 hrs; method in brief: as §5
RAW264.7 [19] = assay: Antiinflammatory activity in LPS-stimulated mouse RAW264.7 cells assessed as inhibition in IL-6 level at 3 to 30 uM preincubated for 2 hrs followed by LPS stimulation for 24 hrs by ELISA; assay type: functional, cell-based; details: dose 3-30 µM, time 26.0 hrs; method in brief: as §3

Chain of TLR4-MyD88 (Mus musculus) (P22366 whole entry, looked up): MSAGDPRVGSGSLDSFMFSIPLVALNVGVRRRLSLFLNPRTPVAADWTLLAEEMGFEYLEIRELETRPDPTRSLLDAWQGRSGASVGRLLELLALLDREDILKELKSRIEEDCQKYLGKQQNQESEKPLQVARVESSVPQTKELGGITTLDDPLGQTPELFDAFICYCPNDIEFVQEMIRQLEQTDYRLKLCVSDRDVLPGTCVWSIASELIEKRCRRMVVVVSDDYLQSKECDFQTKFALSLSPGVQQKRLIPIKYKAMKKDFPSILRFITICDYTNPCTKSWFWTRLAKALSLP
Chain of TLR4-MyD88 (Mus musculus) (Q9QUK6 whole entry, looked up): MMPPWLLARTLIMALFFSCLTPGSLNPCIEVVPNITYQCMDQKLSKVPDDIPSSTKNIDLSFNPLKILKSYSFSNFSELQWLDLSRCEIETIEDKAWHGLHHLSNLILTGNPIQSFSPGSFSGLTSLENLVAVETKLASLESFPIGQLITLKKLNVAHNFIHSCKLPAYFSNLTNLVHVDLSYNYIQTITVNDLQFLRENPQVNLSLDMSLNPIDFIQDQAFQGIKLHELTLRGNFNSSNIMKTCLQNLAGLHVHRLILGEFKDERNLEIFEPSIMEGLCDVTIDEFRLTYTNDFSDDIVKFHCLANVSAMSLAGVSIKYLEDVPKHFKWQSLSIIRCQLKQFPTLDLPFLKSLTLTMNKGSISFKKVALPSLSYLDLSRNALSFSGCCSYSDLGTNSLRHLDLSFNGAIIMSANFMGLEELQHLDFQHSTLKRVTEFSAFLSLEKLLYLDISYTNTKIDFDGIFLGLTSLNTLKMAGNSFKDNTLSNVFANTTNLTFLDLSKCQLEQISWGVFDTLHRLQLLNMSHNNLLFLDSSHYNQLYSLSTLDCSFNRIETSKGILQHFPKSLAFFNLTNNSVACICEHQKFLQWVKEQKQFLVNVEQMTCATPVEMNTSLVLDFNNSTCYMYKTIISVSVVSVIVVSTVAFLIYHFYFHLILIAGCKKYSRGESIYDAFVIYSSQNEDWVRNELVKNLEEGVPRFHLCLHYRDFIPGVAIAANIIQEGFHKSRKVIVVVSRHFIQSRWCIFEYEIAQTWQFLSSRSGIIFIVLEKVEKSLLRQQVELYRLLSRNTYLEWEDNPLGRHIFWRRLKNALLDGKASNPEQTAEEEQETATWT

Compound | inhibition at 10 µM (RAW264.7 [1]) | inhibition at 20 µM (RAW264.7 [2]) | further results
Fc1ccc(C2CC2Cn2cnc3c(Cl)nc(Cl)nc32)cc1 (stereo not given) | 4.11% | 17.1% | 
CNc1ncnc2c1ncn2C/C=C/c1ccc(F)cc1 | 0.97% | 2.9% | 
Oc1ccc(/C=C/c2cc(O)cc(O)c2)cc1 [RESVERATROL] | 26.6% | 38.6% | Activity (HEK-293T [3]): Non-Toxic; IC50 (RAW264.7 [4]): 26.4 µM; Activity (RAW264.7 [5]): Non-Toxic
Cc1ccc(/C=C/Cn2cnc3c(F)nc(F)nc32)cc1 | 5.88% | 12.1% | 
Nc1nc(Cl)nc2c1ncn2CC1CC1c1ccc(F)cc1 (stereo not given) | -6.22% | 1.56% | inhibition (RAW264.7 [4]): inactive; inhibition (RAW264.7 [6]): inactive
Clc1nc(Cl)c2ncn(C/C=C/c3ccccc3)c2n1 | 22.2% | 34.7% | 
Fc1ccc(/C=C/Cn2cnc3c(Cl)ncnc32)cc1 | 11.6% | 30.2% | 
Cc1ccc(/C=C/Cn2cnc3c(NO)nc(Cl)nc32)cc1 | 36.8% | 40.9% | 
ONc1nc(Cl)nc2c1ncn2C/C=C/c1ccccc1 | 57.4% | 51.2% | 
CNc1ncnc2c1ncn2C/C=C/c1ccccc1 | 19.3% | 33.4% | 
Fc1ccc(/C=C/Cn2cnc3c(Cl)nc(Cl)nc32)cc1 | 29.3% | 40.5% | 
Cc1ccc(/C=C/Cn2cnc3c(N)nc(Cl)nc32)cc1 | 11.9% | 11.2% | 
CNc1nc(Cl)nc2c1ncn2C/C=C/c1ccccc1 | 26.8% | 34.7% | 
CNc1nc(Cl)nc2c1ncn2CC1CC1c1ccc(F)cc1 (stereo not given) | 11.2% | 11.9% | 
CNc1nc(Cl)nc2c1ncn2C/C=C/c1ccc(C)cc1 | 28.4% | 34.6% | 
Nc1nc(Cl)nc2c1ncn2C/C=C/c1ccc(F)cc1 | 13.9% | 24.1% | 
Cc1ccc(/C=C/Cn2cnc3c(N)ncnc32)cc1 | 0.48% | -7.73% | inhibition (RAW264.7 [4]): inactive; inhibition (RAW264.7 [6]): inactive
Cc1ccc(/C=C/Cn2cnc3c(Cl)ncnc32)cc1 | 13.5% | 12.1% | 
Cc1ccc(/C=C/Cn2cnc3c(Cl)nc(F)nc32)cc1 | 31.1% | 60.5% | 
Nc1nc(Cl)nc2c1ncn2C/C=C/c1ccccc1 | -5.27% | 2.46% | inhibition (RAW264.7 [4]): inactive; inhibition (RAW264.7 [6]): inactive
ONc1nc(Cl)nc2c1ncn2C/C=C/c1ccc(F)cc1 | 4.59% | 17.6% | 
Nc1ncnc2c1ncn2C/C=C/c1ccc(F)cc1 | -17.1% | -19.3% | inhibition (RAW264.7 [4]): inactive; inhibition (RAW264.7 [6]): inactive
Clc1ncnc2c1ncn2C/C=C/c1ccccc1 | 15.1% | 14.8% | 
Nc1ncnc2c1ncn2C/C=C/c1ccccc1 | -3.38% | -13.3% | inhibition (RAW264.7 [4]): inactive; inhibition (RAW264.7 [6]): inactive
CNc1nc(Cl)nc2c1ncn2C/C=C/c1ccc(F)cc1 | 28.2% | 36.5% | 
Cc1ccc(/C=C/Cn2cnc3c(Cl)nc(Cl)nc32)cc1 | 31.9% | 60.4% | inhibition (RAW264.7 [7]): Active; Activity (Mus musculus [8]): Active; Activity (HEK-293T [3]): Non-Toxic; inhibition (RAW264.7 [9]): Active; inhibition (HEK-293T [10]): Active; inhibition (RAW264.7 [11]): Active; Activity (Mus musculus [12]): Active; inhibition [13]: Active; IC50 (RAW264.7 [4]): 6.4 µM; Activity (Mus musculus [14]): Active; Activity (Mus musculus [15]): Active; Activity (RAW264.7 [5]): Non-Toxic; Activity (Mus musculus [16]): Active; Activity (RAW264.7 [17]): Active; Activity (RAW264.7 [18]): Active; inhibition (RAW264.7 [19]): Active
CNc1ncnc2c1ncn2C/C=C/c1ccc(C)cc1 | -7% | -15.7% | inhibition (RAW264.7 [4]): inactive; inhibition (RAW264.7 [6]): inactive
